Measured values of several laboratories.
Compare with care: the assays were run in different laboratories. pEC50, pIC50: −log10 of the molar value. Values after ≈ are worked out from the molar mass of the structure shown.

SMILES	target or system	assay	test system	setting	measurement	result
C=CC(c1ccc(-c2ccc(O)cc2)cc1)n1ccnc1 (centres unmarked)	Mycobacterium tuberculosis variant bovis BCG	microbial growth	BCG		MIC50	> 50 µM
Cc1ccc(CN2C(=O)/C(=N\NC(=O)c3cc4ccccc4[nH]3)c3ccccc32)cc1	HT-29	cell growth or viability		30 µM	inhibition	91.1%
COc1c2c(cc3c1OCO3)[C@]13C=C[C@H](OC)C[C@@H]1[N@](C2)C[C@H]3OC(=O)c1ccc2ccccc2c1	A2780	cell growth or viability, WST-1			pIC50	< 5.00
N#Cc1c[nH]c2ccccc12	Cryptosporidium parvum	parasite growth	HCT-8	24 h, intracellular	pEC50	3.79
CCCCCCCCCCCCCCCCCCCCc1cc(O)cc(O)c1	Streptococcus pneumoniae	microbial growth			pIC50	< 3.70
N#CCc1c[nH]c2ccccc12	Cryptosporidium parvum	parasite growth	HCT-8	24 h, intracellular	pEC50	3.26
COC(=O)c1cc(-c2cccc(NC(=O)Nc3ccc(F)c(F)c3)c2)on1	Klebsiella pneumoniae	microbial growth, broth dilution	BAA1705		MIC	> 64 µg/mL
O=C(N/N=C1\C(=O)N(Cc2ccccc2)c2ccc(Cl)cc21)c1cc2ccccc2[nH]1	Swiss-3T3	cell growth or viability		72 h	pIC50	5.46
COC(=O)c1cc(-c2cccc(NC(=O)Nc3ccc(C(F)(F)F)cc3)c2)on1	Klebsiella pneumoniae	microbial growth, broth dilution	BAA1705		MIC	> 64 µg/mL
O=C(N/N=C1\C(=O)N(Cc2ccc(Cl)cc2)c2ccccc21)c1cc2ccccc2[nH]1	HT-29	cell growth or viability			pIC50	5.58
CCOC(=O)c1cc(-c2cccc(NC(=O)Nc3ccc(Cl)c(Cl)c3)c2)on1	Klebsiella pneumoniae	microbial growth, broth dilution	BAA1705		MIC	> 64 µg/mL
N#Cc1ccc(CN2C(=O)/C(=N\NC(=O)c3cc4ccccc4[nH]3)c3ccccc32)cc1	HT-29	cell growth or viability		30 µM	inhibition	81.6%
CC(C)C(C)CCCCCCCCCCCc1cc(O)cc(O)c1 (centres unmarked)	Streptococcus pneumoniae	microbial growth			pIC50	4.32
COc1ccc(C=CC(=O)c2ccc(-c3ccccc3)cc2)cc1OC	Mycobacterium tuberculosis variant bovis BCG	microbial growth	BCG	7 days	MIC	100 µg/mL (≈ 290 µM)
CC(C)CCCCCCCCCCCCc1cc(O)cc(O)c1	Streptococcus pneumoniae	microbial growth			pIC50	4.11
COC(=O)c1cc(-c2cccc(NC(=O)Nc3ccc(Cl)cc3Cl)c2)on1	Klebsiella pneumoniae	microbial growth, broth dilution	BAA1705		MIC	> 64 µg/mL
Cc1c(NN=C(C#N)C2=NC(=O)CS2)c(=O)n(-c2ccccc2)n1C	Klebsiella pneumoniae	microbial growth, well diffusion		100000 µg/mL	inhibition zone	25 mm
COC(=O)c1cc(-c2cccc(NC(=O)Nc3ccc(C)c(Cl)c3)c2)on1	Klebsiella pneumoniae	microbial growth, broth dilution	BAA1705		MIC	> 64 µg/mL
O=C(N/N=C1\C(=O)N(Cc2ccccc2)c2ccccc21)c1cc2ccccc2[nH]1	HT-29	cell growth or viability			pIC50	5.21
O=C(Nc1cccc(-c2cc(C(=O)O)no2)c1)Nc1ccc(Cl)c(Cl)c1	Klebsiella pneumoniae	microbial growth, broth dilution	BAA1705		MIC	> 64 µg/mL
CC(C)CCCCCCCCCCCCCCc1cc(O)cc(O)c1	Streptococcus pneumoniae	microbial growth			pIC50	4.33
COC(=O)c1cc(-c2cccc(NC(=S)Nc3cc(C(F)(F)F)cc(C(F)(F)F)c3)c2)on1	Klebsiella pneumoniae	microbial growth, broth dilution	BAA1705		MIC	> 64 µg/mL
O=C(N/N=C1\C(=O)N(Cc2ccccc2)c2ccc(F)cc21)c1cc2ccccc2[nH]1	HT-29	cell growth or viability			pIC50	5.46
